Values after ≈ are worked out from the molar mass of the structure shown.
Experiments:
[1] = molecular target: T1, Sodium- and chloride-dependent glycine transporter 1 (Homo sapiens, UniProt P48067); assay: Inhibition of [3H]glycine uptake at human glycine transporter 1 expressed in CHO cells by scintillation counter; format: cell-based
T1 sequence (P48067 whole entry): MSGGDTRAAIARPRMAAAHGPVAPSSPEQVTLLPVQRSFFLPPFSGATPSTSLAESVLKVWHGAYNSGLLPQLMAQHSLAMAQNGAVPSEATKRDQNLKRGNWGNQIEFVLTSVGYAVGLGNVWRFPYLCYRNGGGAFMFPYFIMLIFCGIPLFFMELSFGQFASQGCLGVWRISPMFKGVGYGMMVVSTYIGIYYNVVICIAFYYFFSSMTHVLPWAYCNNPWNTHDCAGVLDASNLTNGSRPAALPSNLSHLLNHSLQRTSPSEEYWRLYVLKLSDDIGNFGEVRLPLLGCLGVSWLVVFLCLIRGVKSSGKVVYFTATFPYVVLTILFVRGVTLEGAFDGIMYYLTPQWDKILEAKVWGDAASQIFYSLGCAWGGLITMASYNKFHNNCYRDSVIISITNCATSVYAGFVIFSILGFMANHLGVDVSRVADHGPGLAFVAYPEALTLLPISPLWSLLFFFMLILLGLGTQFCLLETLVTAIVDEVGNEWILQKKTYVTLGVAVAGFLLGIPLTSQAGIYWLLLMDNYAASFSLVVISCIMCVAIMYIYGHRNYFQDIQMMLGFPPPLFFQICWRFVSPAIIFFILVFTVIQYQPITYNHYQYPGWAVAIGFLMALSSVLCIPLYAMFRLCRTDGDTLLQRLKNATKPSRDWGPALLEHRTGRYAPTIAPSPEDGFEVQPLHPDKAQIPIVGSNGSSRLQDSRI

[2] = molecular target: T2, Sodium- and chloride-dependent glycine transporter 2 (Homo sapiens, UniProt Q9Y345); assay: Inhibition of [3H]glycine uptake at human glycine transporter 2 expressed in CHO cells by scintillation counter; format: cell-based
T2 sequence (Q9Y345 whole entry): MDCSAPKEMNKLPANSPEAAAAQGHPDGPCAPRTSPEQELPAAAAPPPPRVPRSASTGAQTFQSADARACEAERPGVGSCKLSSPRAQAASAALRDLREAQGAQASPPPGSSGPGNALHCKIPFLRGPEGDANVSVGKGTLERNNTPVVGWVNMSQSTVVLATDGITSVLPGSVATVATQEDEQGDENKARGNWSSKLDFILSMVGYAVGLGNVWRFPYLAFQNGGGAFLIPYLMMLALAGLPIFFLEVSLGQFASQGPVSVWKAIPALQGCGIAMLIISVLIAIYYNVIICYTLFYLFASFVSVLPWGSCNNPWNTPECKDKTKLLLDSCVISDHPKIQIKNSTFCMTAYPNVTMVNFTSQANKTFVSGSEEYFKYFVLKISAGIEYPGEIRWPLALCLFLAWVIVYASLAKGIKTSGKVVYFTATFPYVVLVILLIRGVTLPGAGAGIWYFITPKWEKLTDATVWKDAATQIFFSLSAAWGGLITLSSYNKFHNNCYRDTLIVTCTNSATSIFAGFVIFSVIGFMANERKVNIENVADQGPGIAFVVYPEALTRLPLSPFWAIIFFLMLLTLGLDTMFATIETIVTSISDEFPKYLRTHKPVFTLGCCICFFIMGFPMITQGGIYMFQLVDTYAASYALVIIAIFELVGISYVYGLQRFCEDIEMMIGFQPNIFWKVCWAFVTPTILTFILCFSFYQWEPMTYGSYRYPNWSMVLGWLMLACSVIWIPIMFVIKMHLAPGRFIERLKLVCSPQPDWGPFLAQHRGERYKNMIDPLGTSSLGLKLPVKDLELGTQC
Outline: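 [³H]-glycine uptake inhibition in cells transfected with human GlyT2 cDNA. EC50 is the average of at least two independent experiments.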

[3] = Aqueous solubility in phosphate buffer at pH 6.5 by lyophilization solubility assay; format: physicochemical
Outline: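 Aqueous solubility was measured at pH 6.5 in a lyophilization solubility assay.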

[4] = Metabolic stability in mouse liver microsomes assessed as intrinsic clearance per […] of protein; format: ADME, Microsome
Outline: (§1)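 Intrinsic clearance measured in liver microsomes from rat, mouse or human, expressed per mg microsomal protein.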

Liver microsomes [5] = assay: Metabolic stability in human liver microsomes assessed as intrinsic clearance per […] of protein; format: ADME, Microsome; outline: as §1
Liver microsomes [6] = assay: Metabolic stability in rat liver microsomes assessed as intrinsic clearance per […] of protein; format: ADME, Microsome; outline: as §1
Homo sapiens = species: Homo sapiens; assay: Selectivity ratio of IC50 for human glycine transporter 2 to IC50 for human glycine transporter 1
Outline: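 [³H]-glycine uptake inhibition in cells transfected with human GlyT1 or human GlyT2 cDNA. Each EC50 is the average of at least two independent experiments. Selectivity is the ratio of GlyT2 EC50 to GlyT1 EC50.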

[7] = Membrane permeability by PAMPA; format: ADME; settings: read-out: permeability
Outline: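 PAMPA artificial-membrane permeation, reported as the permeation constant Pe in 10^-6 cm/s.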

Structure (SMILES)	EC50 [1]	EC50 [2]	also measured
CC(=O)c1ccc(N2CCN(C(=O)c3cc([N+](=O)[O-])ccc3N(C)C)CC2)c(F)c1	500 nM	2000 nM	
O=C(c1cc([N+](=O)[O-])ccc1N1CCOCC1)N1CCN(c2ccccc2C(F)(F)F)CC1	7100 nM	> 30000 nM	
O=C(c1cc([N+](=O)[O-])ccc1N1CCOCC1)N1CCN(c2cccc(Cl)c2)CC1	700 nM	3100 nM	
CC(C)Oc1ccc(S(C)(=O)=O)cc1C(=O)N1CCN(c2ccc(C(F)(F)F)cc2)CC1	82 nM		solubility [3]: 62 µg/mL (≈ 132 µM); clearance [4]: 0 µL/min/mg; clearance (Liver microsomes [5]): 0 µL/min/mg
CC(=O)c1ccc(N2CCN(C(=O)c3cc([N+](=O)[O-])ccc3NCC3CCCCC3)CC2)c(F)c1	> 10000 nM		
CC(=O)c1ccc(N2CCN(C(=O)c3cc([N+](=O)[O-])ccc3N)CC2)c(F)c1	> 10000 nM	3300 nM	
CC(=O)c1ccc(N2CCN(C(=O)c3cc([N+](=O)[O-])ccc3NC(C)C)CC2)c(F)c1	2 nM	10000 nM	
O=C(c1cc([N+](=O)[O-])ccc1N1CCOCC1)N1CCN(c2ccc(C(F)(F)F)cc2)CC1	100 nM	3300 nM	
O=C(c1cc([N+](=O)[O-])ccc1N1CCOCC1)N1CCN(c2ccc(Cl)cc2)CC1	310 nM	1170 nM	
CC(=O)c1ccc(N2CCN(C(=O)c3cc([N+](=O)[O-])ccc3NC3CCCCC3)CC2)c(F)c1	2 nM	8500 nM	
COc1cccc(N2CCN(C(=O)c3cc([N+](=O)[O-])ccc3N3CCOCC3)CC2)c1	530 nM	8300 nM	
Cc1cccc(N2CCN(C(=O)c3cc([N+](=O)[O-])ccc3N3CCOCC3)CC2)c1	1100 nM	4000 nM	
O=C(c1cc([N+](=O)[O-])ccc1N1CCOCC1)N1CCN(c2ccc(C(F)(F)F)c(F)c2)CC1	37 nM	15000 nM	
COc1ccc(N2CCN(C(=O)c3cc([N+](=O)[O-])ccc3N3CCOCC3)CC2)cc1	1300 nM	11400 nM	
O=C(c1cc([N+](=O)[O-])ccc1N1CCOCC1)N1CCN(c2ccccc2Cl)CC1	1400 nM	11200 nM	
CNc1ccc([N+](=O)[O-])cc1C(=O)N1CCN(c2ccc(C(C)=O)cc2F)CC1	1900 nM	1400 nM	
Cc1ccc(N2CCN(C(=O)c3cc([N+](=O)[O-])ccc3N3CCOCC3)CC2)cc1	2900 nM	7700 nM	
O=C(c1cc([N+](=O)[O-])ccc1N1CCOCC1)N1CCN(c2ccc(C(F)(F)F)c(Cl)n2)CC1	33 nM	24000 nM	
N#Cc1cc(C(F)(F)F)ccc1N1CCN(C(=O)c2cc([N+](=O)[O-])ccc2N2CCOCC2)CC1	15 nM	> 30000 nM	
O=C(c1cc([N+](=O)[O-])ccc1N1CCOCC1)N1CCN(c2ncc(C(F)(F)F)cc2Cl)CC1	47 nM	> 30000 nM	
CC(=O)c1ccc(N2CCN(C(=O)c3cccc([N+](=O)[O-])c3)CC2)c(F)c1	32000 nM	24500 nM	
O=C(c1cc([N+](=O)[O-])ccc1N1CCOCC1)N1CCN(c2cccc(C(F)(F)F)c2)CC1	400 nM	300 nM	
COc1ccccc1N1CCN(C(=O)c2cc([N+](=O)[O-])ccc2N2CCOCC2)CC1	> 10000 nM	13400 nM	
N#Cc1ccc(N2CCN(C(=O)c3cc([N+](=O)[O-])ccc3N3CCOCC3)CC2)cc1	78 nM	1100 nM	

More lines, main results first:

EC50 [1]	EC50 [2]	Structure (SMILES)	also measured
110 nM	2100 nM	CS(=O)(=O)c1ccc(N2CCN(C(=O)c3cc([N+](=O)[O-])ccc3N3CCOCC3)CC2)cc1	
40 nM	> 30000 nM	CS(=O)(=O)c1ccc(N2CCN(C(=O)c3cc([N+](=O)[O-])ccc3N3CCOCC3)CC2)c(F)c1	
> 30000 nM		CC(=O)c1ccc(N2CCN(C(=O)c3ccccc3N3CCOCC3)CC2)c(F)c1	
180 nM	13000 nM	CC(=O)c1ccc(N2CCN(C(=O)c3cc(C#N)ccc3N3CCOCC3)CC2)c(F)c1	solubility [3]: < 1 µg/mL; clearance (Liver microsomes [6]): 53 µL/min/mg; Ratio EC50 (Homo sapiens): 72; Papp [7]: 6.1 ×10⁻⁶ cm/s; clearance (Liver microsomes [5]): 31 µL/min/mg
120 nM	> 30000 nM	CC(=O)c1ccc(N2CCN(C(=O)c3cc(S(N)(=O)=O)ccc3N3CCOCC3)CC2)c(F)c1	solubility [3]: 308 µg/mL (≈ 628 µM); Ratio EC50 (Homo sapiens): > 250; Papp [7]: 3.3 ×10⁻⁶ cm/s; clearance (Liver microsomes [5]): 31 µL/min/mg
1600 nM	> 30000 nM	CCCS(=O)(=O)c1ccc(N2CCOCC2)c(C(=O)N2CCN(c3ccc(C(C)=O)cc3F)CC2)c1	
> 10000 nM	14200 nM	Cc1ccccc1N1CCN(C(=O)c2cc([N+](=O)[O-])ccc2N2CCOCC2)CC1	
100 nM	> 30000 nM	CNS(=O)(=O)c1ccc(N2CCOCC2)c(C(=O)N2CCN(c3ccc(C(C)=O)cc3F)CC2)c1	solubility [3]: 30 µg/mL (≈ 59.5 µM); clearance (Liver microsomes [6]): 106 µL/min/mg; Ratio EC50 (Homo sapiens): > 300; Papp [7]: 5.3 ×10⁻⁶ cm/s; clearance (Liver microsomes [5]): 43 µL/min/mg
> 30000 nM	5100 nM	CC(=O)c1ccc(N2CCN(C(=O)c3cc(Br)ccc3N3CCOCC3)CC2)c(F)c1	Ratio EC50 (Homo sapiens): < 0.2
1 nM	4000 nM	CC(=O)c1ccc(N2CCN(C(=O)c3cc([N+](=O)[O-])ccc3N3CCCCC3)CC2)c(F)c1	
15 nM	> 30000 nM	CC(=O)c1ccc(N2CCN(C(=O)c3cc(S(C)(=O)=O)ccc3SC(C)C)CC2)c(F)c1	
26000 nM	11000 nM	CC(=O)c1ccc(N2CCN(C(=O)c3cc(C(F)(F)F)ccc3N3CCOCC3)CC2)c(F)c1	Ratio EC50 (Homo sapiens): 0.4
39 nM	> 30000 nM	CC(=O)c1ccc(N2CCN(C(=O)c3cc(S(C)(=O)=O)ccc3OC(C)C)CC2)c(F)c1	
30 nM	4300 nM	N#Cc1ccc(N2CCN(C(=O)c3cc([N+](=O)[O-])ccc3N3CCOCC3)CC2)c(F)c1	
45 nM		CS(=O)(=O)c1ccc(N2CCOCC2)c(C(=O)N2CCN(c3ccc(C(F)(F)F)cc3)CC2)c1	solubility [3]: 3 µg/mL (≈ 6.03 µM); clearance [4]: 15 µL/min/mg; clearance (Liver microsomes [5]): 10 µL/min/mg
> 30000 nM	> 30000 nM	CC(=O)c1ccc(N2CCN(C(=O)c3cc(S(=O)(=O)Cc4ccccc4)ccc3N3CCOCC3)CC2)c(F)c1	
41 nM	29000 nM	O=C(c1cc([N+](=O)[O-])ccc1N1CCOCC1)N1CCN(c2ccc(C(F)(F)F)cc2F)CC1	
> 30000 nM	> 30000 nM	CC(=O)c1ccc(N2CCN(C(=O)c3cc(C)ccc3N3CCOCC3)CC2)c(F)c1	
15 nM	4800 nM	CC(=O)c1ccc(N2CCN(C(=O)c3cc([N+](=O)[O-])ccc3N3CCOCC3)CC2)c(F)c1	solubility [3]: 9 µg/mL (≈ 19.7 µM); clearance (Liver microsomes [6]): 106 µL/min/mg; Ratio EC50 (Homo sapiens): 320; Papp [7]: 4.7 ×10⁻⁶ cm/s; clearance (Liver microsomes [5]): 35 µL/min/mg
> 30000 nM	> 30000 nM	CC(=O)c1ccc(N2CCN(C(=O)c3cc(N)ccc3N3CCOCC3)CC2)c(F)c1	

Reference: ChEMBL document CHEMBL1141693, “Discovery of benzoylpiperazines as a novel class of potent and selective GlyT1 inhibitors” (Bioorg Med Chem Lett, 2008)
